SMILES strings stand for the structures. Active and inactive are the calls of the source. The rule behind the calls is not given here.

As a reminder, the inhibition is the relative decrease from the control value, in per cent. As usually defined, the IC50 is the midpoint of a concentration-inhibition curve. Low readings indicate higher potency, high ones lower potency.

The target of test [1] is T1, Ephrin type-B receptor 2 (Homo sapiens) (UniProt P29323).
T1 sequence (whole entry): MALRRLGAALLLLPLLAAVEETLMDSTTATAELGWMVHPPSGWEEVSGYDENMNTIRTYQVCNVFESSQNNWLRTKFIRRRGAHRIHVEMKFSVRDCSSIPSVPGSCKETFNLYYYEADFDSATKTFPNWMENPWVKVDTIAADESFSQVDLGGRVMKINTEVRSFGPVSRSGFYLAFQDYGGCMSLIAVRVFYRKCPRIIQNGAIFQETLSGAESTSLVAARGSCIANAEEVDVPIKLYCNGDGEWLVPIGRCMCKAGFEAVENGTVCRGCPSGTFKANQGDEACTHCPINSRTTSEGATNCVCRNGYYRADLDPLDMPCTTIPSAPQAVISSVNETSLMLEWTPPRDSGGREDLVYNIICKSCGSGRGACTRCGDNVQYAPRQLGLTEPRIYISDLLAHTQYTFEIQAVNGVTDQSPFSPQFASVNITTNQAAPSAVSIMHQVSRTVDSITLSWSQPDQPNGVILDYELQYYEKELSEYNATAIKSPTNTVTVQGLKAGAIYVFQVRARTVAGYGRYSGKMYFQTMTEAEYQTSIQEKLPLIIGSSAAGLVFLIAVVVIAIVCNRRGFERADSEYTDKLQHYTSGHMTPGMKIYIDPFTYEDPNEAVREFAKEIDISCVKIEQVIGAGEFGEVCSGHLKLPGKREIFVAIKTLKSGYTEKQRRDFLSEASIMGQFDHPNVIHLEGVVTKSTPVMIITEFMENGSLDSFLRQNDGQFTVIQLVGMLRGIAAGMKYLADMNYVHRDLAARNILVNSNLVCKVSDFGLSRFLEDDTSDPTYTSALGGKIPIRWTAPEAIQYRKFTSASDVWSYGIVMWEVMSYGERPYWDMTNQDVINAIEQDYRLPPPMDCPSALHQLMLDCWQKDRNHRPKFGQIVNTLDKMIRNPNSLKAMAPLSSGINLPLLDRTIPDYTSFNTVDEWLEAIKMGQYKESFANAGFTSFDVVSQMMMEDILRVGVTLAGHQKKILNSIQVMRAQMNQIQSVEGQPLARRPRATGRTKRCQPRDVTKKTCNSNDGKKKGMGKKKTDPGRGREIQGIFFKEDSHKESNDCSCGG
Kind of test: Inhibition of EphB2 ACT labeling site in human A-375 cells at 0.5 uM by KiNativ Profiling analysis relative to control. In kind it is cell-based. A digest of the protocol: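 Live A375 melanoma cells were treated with compound at 0.5 or 5 μM, then lysed. Lysates were labeled with a lysine-reactive ATP or ADP-biotin probe. The read-out was protection of each kinase probe-labeling site from labeling, relative to control.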

Test [2] concerns the target Tyrosine-protein kinase ABL2 (Homo sapiens, UniProt P42684). As to the kind of experiment: Inhibition of ARG (unknown origin) ACT labeling site by KiNativ Profiling analysis.
Test [3] deals with Cyclin-dependent kinase 16 (Homo sapiens) (UniProt Q00536). As to the kind of experiment: Inhibition of PCTAIRE1 Lys1 labeling site in human A-375 cells at 5 uM by KiNativ Profiling analysis relative to control. It is filed as cell-based.
The target in test [4] is Mitogen-activated protein kinase 9 (Homo sapiens, UniProt P45984). As to the kind of experiment: Inhibition of JNK2 Lys2 labeling site in human A-375 cells at 0.05 uM by KiNativ Profiling analysis relative to control. In kind it is cell-based.
Test [5] addresses T2, Kinase suppressor of Ras 1 (Homo sapiens) (UniProt Q8IVT5).
T2 sequence (whole entry): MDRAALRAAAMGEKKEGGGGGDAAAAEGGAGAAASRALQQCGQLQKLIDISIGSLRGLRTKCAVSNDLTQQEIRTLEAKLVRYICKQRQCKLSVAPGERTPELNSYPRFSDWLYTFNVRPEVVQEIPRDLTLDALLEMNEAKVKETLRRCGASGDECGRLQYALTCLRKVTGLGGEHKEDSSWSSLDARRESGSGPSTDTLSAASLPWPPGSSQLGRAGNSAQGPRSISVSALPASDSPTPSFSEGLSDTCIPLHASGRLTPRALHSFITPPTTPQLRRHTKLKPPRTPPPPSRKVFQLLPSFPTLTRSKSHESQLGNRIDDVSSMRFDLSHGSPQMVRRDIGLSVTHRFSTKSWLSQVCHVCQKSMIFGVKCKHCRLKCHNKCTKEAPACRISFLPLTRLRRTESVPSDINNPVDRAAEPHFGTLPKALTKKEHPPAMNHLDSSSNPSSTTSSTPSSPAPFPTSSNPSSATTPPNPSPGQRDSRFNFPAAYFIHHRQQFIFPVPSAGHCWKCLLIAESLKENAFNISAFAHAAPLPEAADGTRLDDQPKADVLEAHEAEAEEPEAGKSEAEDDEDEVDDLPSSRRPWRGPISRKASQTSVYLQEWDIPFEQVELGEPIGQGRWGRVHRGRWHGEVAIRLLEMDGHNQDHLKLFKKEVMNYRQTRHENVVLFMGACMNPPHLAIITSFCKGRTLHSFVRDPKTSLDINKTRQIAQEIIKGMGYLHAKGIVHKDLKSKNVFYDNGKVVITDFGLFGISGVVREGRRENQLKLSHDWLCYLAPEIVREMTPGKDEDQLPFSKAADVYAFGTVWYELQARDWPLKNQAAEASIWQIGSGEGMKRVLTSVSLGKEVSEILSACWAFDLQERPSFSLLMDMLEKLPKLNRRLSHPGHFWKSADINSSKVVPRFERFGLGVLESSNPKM
Kind of test: Inhibition of KSR1 ACT labeling site harbouring SKNVFYDNGK in human A-375 cells at 0.05 uM by KiNativ Profiling analysis relative to control. It is filed as cell-based.

Test [6] deals with MAP/microtubule affinity-regulating kinase 3 (Homo sapiens) (UniProt P27448). As to the kind of experiment: Inhibition of MARK3 Lys1 labeling site in human A-375 cells at 0.05 uM by KiNativ Profiling analysis relative to control. In kind it is cell-based.
For test [7], the target named is Phosphatidylinositol 3-kinase catalytic subunit type 3 (Homo sapiens) (UniProt Q8NEB9). As to the kind of experiment: Inhibition of PIK3C3 ATP labeling site in human A-375 cells at 0.05 uM by KiNativ Profiling analysis relative to control. In kind it is cell-based.
In test [8] the target is Serine/threonine-protein kinase WNK4 (Homo sapiens) (UniProt Q96J92). Kind of test: Inhibition of Wnk4 ACT labeling site in human A-375 cells at 0.05 uM by KiNativ Profiling analysis relative to control. In kind it is cell-based.
For the next test, the system named is GEN2.2. Kind of test: Inhibition of CL097 induced p38 phosphorylation level in human GEN2.2 cells at 1 uM preincubated with compound for 1 hr followed by CL097 stimulation and measured after 30 mins by Western blot analysis. In kind it is functional, cell-based. The method in brief: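 Gen2.2 cells were pretreated with compound at 1 μM for 1 h, then stimulated with CL097 for 30 min. Lysates were analysed by Western blot for phosphorylation of p105, p38 and JNK1/2.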

Sequence of Mitogen-activated protein kinase 9 (P45984 whole entry, looked up): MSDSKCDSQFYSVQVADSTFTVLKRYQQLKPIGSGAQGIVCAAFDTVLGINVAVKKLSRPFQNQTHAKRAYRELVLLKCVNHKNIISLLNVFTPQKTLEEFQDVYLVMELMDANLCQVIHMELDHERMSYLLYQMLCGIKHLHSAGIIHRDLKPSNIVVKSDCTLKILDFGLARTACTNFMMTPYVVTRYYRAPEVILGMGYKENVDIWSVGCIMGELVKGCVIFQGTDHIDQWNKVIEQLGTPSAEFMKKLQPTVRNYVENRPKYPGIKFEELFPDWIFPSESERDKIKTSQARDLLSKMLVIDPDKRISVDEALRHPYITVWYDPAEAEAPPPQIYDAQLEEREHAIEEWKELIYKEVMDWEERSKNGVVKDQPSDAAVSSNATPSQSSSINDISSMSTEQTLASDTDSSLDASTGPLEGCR
Sequence of Cyclin-dependent kinase 16 (Homo sapiens) (Q00536 whole entry): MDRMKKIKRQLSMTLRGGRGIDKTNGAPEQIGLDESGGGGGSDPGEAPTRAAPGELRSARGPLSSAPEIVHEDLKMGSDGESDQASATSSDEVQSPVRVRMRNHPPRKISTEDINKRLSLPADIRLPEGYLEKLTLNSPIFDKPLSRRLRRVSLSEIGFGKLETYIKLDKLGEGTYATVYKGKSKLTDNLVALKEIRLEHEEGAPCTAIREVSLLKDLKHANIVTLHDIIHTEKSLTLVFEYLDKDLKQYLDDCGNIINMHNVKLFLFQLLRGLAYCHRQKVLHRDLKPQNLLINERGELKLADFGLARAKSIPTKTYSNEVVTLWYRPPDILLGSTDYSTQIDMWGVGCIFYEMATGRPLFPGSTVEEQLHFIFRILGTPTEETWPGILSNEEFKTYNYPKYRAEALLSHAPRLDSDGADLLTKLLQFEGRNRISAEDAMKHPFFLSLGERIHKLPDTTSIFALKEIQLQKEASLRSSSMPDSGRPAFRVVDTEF
Sequence of Serine/threonine-protein kinase WNK4 (Homo sapiens) (Q96J92 whole entry): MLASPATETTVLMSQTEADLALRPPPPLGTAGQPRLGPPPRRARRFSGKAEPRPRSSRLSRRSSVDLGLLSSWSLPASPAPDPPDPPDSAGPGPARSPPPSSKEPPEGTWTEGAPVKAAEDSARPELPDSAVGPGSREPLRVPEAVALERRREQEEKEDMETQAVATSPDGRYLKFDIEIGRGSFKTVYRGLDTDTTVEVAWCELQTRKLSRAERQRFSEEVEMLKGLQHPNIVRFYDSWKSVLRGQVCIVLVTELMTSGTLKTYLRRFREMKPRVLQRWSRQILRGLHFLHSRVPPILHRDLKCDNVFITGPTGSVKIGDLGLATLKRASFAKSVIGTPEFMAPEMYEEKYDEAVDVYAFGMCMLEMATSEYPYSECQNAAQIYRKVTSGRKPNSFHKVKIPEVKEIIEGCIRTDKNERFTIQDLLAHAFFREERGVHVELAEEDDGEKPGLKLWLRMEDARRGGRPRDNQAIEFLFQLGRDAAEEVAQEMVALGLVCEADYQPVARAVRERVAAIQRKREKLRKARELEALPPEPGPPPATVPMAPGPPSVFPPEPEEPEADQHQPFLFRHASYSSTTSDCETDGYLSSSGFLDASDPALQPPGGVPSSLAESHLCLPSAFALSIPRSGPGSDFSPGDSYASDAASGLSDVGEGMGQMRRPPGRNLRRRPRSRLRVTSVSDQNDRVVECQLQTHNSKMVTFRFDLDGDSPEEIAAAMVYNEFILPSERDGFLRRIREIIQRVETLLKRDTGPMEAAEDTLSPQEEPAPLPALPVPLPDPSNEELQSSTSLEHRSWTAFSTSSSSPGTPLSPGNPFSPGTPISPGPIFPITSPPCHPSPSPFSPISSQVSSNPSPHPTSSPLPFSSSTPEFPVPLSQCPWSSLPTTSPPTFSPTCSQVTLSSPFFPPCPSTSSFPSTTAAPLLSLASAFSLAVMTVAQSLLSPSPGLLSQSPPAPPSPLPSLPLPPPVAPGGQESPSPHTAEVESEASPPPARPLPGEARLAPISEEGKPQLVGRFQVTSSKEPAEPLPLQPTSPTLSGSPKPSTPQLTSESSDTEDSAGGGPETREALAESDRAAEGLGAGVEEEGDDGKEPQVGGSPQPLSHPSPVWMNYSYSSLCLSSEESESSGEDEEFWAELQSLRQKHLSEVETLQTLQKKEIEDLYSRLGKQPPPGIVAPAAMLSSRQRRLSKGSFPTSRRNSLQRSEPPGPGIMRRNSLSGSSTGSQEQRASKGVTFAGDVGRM
Sequence of Phosphatidylinositol 3-kinase catalytic subunit type 3 (Homo sapiens) (Q8NEB9 whole entry): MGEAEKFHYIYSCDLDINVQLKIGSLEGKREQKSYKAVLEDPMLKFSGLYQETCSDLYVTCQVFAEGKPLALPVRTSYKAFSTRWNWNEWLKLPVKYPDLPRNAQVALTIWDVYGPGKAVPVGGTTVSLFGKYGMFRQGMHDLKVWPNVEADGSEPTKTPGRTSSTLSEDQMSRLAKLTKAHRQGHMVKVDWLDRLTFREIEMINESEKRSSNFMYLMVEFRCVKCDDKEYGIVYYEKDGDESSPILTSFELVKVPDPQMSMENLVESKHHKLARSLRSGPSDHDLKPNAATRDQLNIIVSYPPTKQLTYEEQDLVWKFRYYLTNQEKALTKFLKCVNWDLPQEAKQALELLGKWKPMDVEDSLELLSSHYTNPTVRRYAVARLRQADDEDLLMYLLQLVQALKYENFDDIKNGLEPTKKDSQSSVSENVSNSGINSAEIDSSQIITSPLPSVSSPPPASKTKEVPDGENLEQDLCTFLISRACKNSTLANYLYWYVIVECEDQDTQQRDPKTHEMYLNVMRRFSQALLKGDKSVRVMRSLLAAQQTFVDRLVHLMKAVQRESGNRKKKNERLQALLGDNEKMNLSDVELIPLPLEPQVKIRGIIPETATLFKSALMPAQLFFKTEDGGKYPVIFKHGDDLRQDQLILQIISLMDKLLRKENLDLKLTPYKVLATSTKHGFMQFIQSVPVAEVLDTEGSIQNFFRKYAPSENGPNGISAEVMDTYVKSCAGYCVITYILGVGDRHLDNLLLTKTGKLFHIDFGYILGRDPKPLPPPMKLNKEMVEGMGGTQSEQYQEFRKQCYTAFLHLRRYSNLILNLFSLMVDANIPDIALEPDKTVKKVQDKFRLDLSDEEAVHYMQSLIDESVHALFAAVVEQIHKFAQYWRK
Sequence of Tyrosine-protein kinase ABL2 (P42684 whole entry): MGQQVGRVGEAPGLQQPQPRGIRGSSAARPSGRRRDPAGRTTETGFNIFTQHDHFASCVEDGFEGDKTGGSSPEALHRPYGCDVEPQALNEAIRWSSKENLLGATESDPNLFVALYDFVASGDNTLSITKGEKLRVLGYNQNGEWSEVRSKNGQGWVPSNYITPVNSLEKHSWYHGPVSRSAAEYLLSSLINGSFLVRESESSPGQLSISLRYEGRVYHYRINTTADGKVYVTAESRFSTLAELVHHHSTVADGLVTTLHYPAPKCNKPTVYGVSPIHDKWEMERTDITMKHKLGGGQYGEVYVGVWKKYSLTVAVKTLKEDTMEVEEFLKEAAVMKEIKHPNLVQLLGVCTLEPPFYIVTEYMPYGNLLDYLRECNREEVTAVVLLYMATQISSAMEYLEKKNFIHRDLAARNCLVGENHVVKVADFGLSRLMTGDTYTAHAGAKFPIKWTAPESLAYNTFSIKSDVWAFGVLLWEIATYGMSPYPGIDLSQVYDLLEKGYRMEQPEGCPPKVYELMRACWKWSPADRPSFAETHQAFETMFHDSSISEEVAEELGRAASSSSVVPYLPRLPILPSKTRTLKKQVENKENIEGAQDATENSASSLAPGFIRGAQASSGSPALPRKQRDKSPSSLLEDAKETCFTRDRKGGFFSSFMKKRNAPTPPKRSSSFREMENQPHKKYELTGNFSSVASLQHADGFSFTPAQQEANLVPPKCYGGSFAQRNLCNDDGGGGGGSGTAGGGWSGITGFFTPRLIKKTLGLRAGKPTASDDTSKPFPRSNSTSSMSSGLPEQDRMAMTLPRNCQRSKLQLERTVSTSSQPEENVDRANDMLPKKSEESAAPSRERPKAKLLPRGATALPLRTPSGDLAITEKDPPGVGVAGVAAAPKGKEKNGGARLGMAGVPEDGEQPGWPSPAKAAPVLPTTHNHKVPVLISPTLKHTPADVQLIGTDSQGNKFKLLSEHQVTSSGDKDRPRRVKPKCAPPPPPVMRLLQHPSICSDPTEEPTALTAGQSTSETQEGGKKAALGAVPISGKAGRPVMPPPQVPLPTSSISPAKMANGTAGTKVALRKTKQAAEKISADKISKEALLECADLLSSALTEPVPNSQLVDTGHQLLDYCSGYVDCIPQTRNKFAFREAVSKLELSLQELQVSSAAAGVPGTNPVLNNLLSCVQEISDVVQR
Sequence of MAP/microtubule affinity-regulating kinase 3 (Homo sapiens) (P27448 whole entry, looked up): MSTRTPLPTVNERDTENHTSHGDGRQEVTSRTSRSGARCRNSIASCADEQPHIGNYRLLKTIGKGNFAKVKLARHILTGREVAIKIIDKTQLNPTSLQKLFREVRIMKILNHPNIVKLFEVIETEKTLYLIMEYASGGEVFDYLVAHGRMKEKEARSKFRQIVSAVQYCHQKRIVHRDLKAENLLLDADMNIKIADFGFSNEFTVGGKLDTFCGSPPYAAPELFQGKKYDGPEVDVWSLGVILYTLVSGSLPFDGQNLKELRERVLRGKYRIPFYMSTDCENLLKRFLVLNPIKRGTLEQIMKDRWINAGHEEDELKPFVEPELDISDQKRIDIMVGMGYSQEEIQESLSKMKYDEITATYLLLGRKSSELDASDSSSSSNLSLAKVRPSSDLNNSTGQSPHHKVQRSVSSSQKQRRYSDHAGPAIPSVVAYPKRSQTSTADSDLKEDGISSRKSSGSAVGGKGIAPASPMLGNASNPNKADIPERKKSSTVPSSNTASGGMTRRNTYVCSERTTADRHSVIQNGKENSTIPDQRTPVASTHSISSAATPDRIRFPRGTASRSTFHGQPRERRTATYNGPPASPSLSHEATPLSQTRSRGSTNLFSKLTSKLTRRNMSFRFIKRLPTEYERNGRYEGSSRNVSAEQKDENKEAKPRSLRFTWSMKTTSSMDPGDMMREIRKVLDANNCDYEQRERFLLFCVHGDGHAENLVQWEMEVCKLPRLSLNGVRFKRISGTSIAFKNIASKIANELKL

Regarding `CCN1CCN(Cc2ccc(NC(=O)c3ccc(C)c(/C=C/c4cnc5[nH]ccc5c4OC)c3)cc2C(F)(F)F)CC1`, the inhibition in [1] was 55.5%; in test [3] it was 32.1%; in test [4] it was 23.9%; in test [5] it was 8.6%; in test [6] it was 16%; in test [7], 38.2%. Besides, the inhibition in [8] was determined as 10.1%. In addition, half-maximal inhibition in test [2] (IC50) was put at 51.5 nM.

For `CNc1cc(Oc2cc(C(=O)Nc3cc(-n4cnc(C)c4)cc(C(F)(F)F)c3)ccc2C)ncn1`, the inhibition result in the test with GEN2.2 is “inactive”.

`CCN1CCN(Cc2ccc(NC(=O)c3ccc(C)c(Oc4ccnc5[nH]ccc45)c3)cc2C(F)(F)F)CC1`: the inhibition in test [1] was -2.2%; in test [3], 72.6%; in [4] it was 50.3%; in [5] it was 37%; in [6], -4.5%; in test [7] it was 33.3%. In test [8], the inhibition was found to be 10.3%. For the same molecule, inhibition in test [2] was half-maximal at 75.2 nM (IC50). In the test on GEN2.2, the inhibition entry is “Active”.

These data come from ChEMBL document CHEMBL5696442, “Discovery of type II inhibitors of TGFβ-activated kinase 1 (TAK1) and mitogen-activated protein kinase kinase kinase kinase 2 (MAP4K2)” (J Med Chem, 2015).
